{"data": "Measured values of several laboratories", "cell line": "MDA-MB-468", "observed": "cell growth or viability", "note": "Protocols differ between the studies behind these lines. pIC50: −log10 of the molar value."}
{"SMILES": "Cc1cc(NCCCCCCCCNc2cc(C)nc3cc(N)ccc23)c2ccc(N)cc2n1", "technique": "MTT", "measurement": "pIC50", "result": 5.29}
{"SMILES": "CC(=O)c1c(C)c2cnc(Nc3ccc(N4CCNCC4)cn3)nc2n(C2CCCC2)c1=O", "technique": "resazurin", "measurement": "GI50", "result": "7.5 µM"}
{"SMILES": "COc1cc(-c2ccc(-c3ccc(C(=N)N)nc3)s2)cc(OC)c1OC", "technique": "SRB", "measurement": "GI50", "result": "1.74 µM"}
{"SMILES": "COc1ccc(C(=O)/C=C/c2cccc(Br)c2)cc1S(N)(=O)=O", "technique": "SRB", "concentration": "10 µM", "measurement": "inhibition", "result": "154%"}
{"SMILES": "Cc1cc(NS(=O)(=O)c2ccc(NC(=O)COc3ccc(C(C)(C)c4ccccc4)cc3)cc2)nc(C)n1", "technique": "MTT", "time": "48 h", "measurement": "pIC50", "result": 4.35}
{"SMILES": "COc1ccc(C(=O)/C=C/c2ccc(Cl)c(Cl)c2)cc1S(N)(=O)=O", "technique": "SRB", "concentration": "10 µM", "measurement": "inhibition", "result": "119%"}
{"SMILES": "CCc1ccc(N2NC(=O)/C(=C/c3ccc(-c4ccc(S(=O)(=O)Nc5nccs5)cc4)o3)C2=O)cc1", "technique": "MTT", "time": "72 h", "measurement": "pIC50", "result": 4.13}
{"SMILES": "COc1ccc(-c2ccc(-c3ccc(C(=N)N)nc3)s2)cc1Cl", "technique": "SRB", "measurement": "GI50", "result": "1.74 µM"}
{"SMILES": "NC1(C(=O)N[C@@H](CCO)c2ccc(Cl)cc2)CCN(c2ncnc3[nH]ccc23)CC1", "time": "72 h", "measurement": "GI50", "result": "> 8 µM"}
{"SMILES": "Cc1cc(NCCCCCCCNc2cc(C)nc3cc(N)ccc23)c2ccc(N)cc2n1", "technique": "MTT", "time": "96 h", "measurement": "pIC50", "result": 4.80}
{"SMILES": "Cc1ncsc1-c1ccc(CNC(=O)[C@@H]2C[C@@H](O)CN2C(=O)[C@@H](NC(=O)CCCCCCCCCC(=O)N2CCN(CC[C@H](NC(=O)C3(N)CCN(c4ncnc5[nH]ccc45)CC3)c3ccc(Cl)cc3)CC2)C(C)(C)C)cc1", "time": "72 h", "measurement": "GI50", "result": "0.49 µM"}
{"SMILES": "c1csc(-c2c3ccccc3cc3c2ccc2ccccc23)c1", "technique": "MTT", "measurement": "pIC50", "result": 4.47}
